Results: ChEMBL document CHEMBL5329172, “Chloroacetamide fragment library screening identifies new scaffolds for covalent inhibition of the TEAD·YAP1 interaction” (RSC Med Chem, 2023)
The source made the active and inactive calls. No cut-off for these calls is given here.

Assays:
[1] = tested on: S2; experiment: Inhibition of uPAR (unknown origin) expressed in S2 cells/FAM-labelled alpha-helical peptide AE-147 (unknown origin) protein-protein interaction preincubated for 24 hrs at 4 degree C with uPAR followed by fluorescent labelled AE-147 addition by fluorescence polarization assay; settings: Homo sapiens
Outline: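 Counter-screen FP: 250 nM uPAR lacking the GPI anchor (from S2 cells) was preincubated with compound for 24 h at 4 °C in PBS with 0.01% Triton X-100. AE-147-FAM peptide was then added at 100 nM final and polarization read at ex 485/em 535 nm.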

[2] = target: T1, YAP1-TEAD4 (Homo sapiens) (UniProt P46937+Q15561); experiment: (§1) Inhibition of GST-tagged TEAD4 (217 to 434 residues) (unknown origin) expressed in Escherichia coli BL21 (DE3) cells/FAM-labelled YAP1 (60 to 99 residues)(unknown origin) protein-protein interaction assessed as maximum inhibition at 50 uM preincubated for 24 hrs at 4 degree C with TEAD4 followed by fluorescent labelled YAP1 addition by fluorescence polarization assay
Outline: (§2)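 FP: 64 nM TEAD4, TEAD4C367S, TEAD2 or TEAD3, or 250 nM TEAD1, was preincubated with compound for 24 h at 4 °C in PBS with 0.01% Triton X-100. FAM-YAP1 60–99 peptide (disulfide-crosslinked) was then added at 16 nM final. Polarization was read at ex 485/em 535 nm. Percent inhibition was taken relative to no-compound and no-protein controls. The single-point primary screen used 50 μM.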

[3] = organism: Homo sapiens; experiment: as §1, with “TEAD4 C367S mutant” for “TEAD4 (217 to 434 residues)”, “interaction” for “interaction assessed as maximum inhibition at 50 uM”, “TEAD4 C367S mutant” for “TEAD4”; outline: as §2
[4] = target: YAP1-TEAD4 (Homo sapiens, UniProt Q15561); experiment: as §1, with “interaction” for “interaction assessed as maximum inhibition at 50 uM”; outline: as §2
[5] = target: T1, YAP1-TEAD4 (Homo sapiens); experiment: (§3) Covalent inhibition of GST-tagged TEAD4 (217 to 434 residues) (unknown origin) expressed in Escherichia coli BL21 (DE3) cells/FAM-labelled YAP1 (60 to 99 residues)(unknown origin) protein-protein interaction assessed as protein-compound adduct formation at 100 uM incubated for 24 hrs at 4 degree C followed by mass spectrometry analysis
Outline: (§4)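 Intact-protein MS: 2.5 μM protein (TEAD4 217–434 with GST cleaved, TEAD4C367S, TEAD1 209–426, TEAD2 217–447 or TEAD3 210–427) incubated with 100 μM compound in PBS for 24 h at 4 °C. Samples were centrifuged to remove precipitate, desalted on a C3 reverse-phase column with a water/acetonitrile 0.1% formic acid gradient, and masses were read by Q-TOF. Adduct peaks were reported as percent.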

[6] = organism: Homo sapiens; experiment: as §3, with “C367S mutant” for “(217 to 434 residues)”, “(DE3)/FAM-labelled” for “(DE3) cells/FAM-labelled”; outline: as §4
[7] = target: T1, YAP1-TEAD4 (Homo sapiens); experiment: as §3, with “assessed as second protein-compound adduct” for “assessed as protein-compound adduct”; outline: as §4
[8] = target: T1, YAP1-TEAD4 (Homo sapiens); experiment: as §3, with “assessed as additional protein-compound adduct” for “assessed as protein-compound adduct”; outline: as §4

Sequence of YAP1-TEAD4 (P46937 whole entry, the tested form may be a part): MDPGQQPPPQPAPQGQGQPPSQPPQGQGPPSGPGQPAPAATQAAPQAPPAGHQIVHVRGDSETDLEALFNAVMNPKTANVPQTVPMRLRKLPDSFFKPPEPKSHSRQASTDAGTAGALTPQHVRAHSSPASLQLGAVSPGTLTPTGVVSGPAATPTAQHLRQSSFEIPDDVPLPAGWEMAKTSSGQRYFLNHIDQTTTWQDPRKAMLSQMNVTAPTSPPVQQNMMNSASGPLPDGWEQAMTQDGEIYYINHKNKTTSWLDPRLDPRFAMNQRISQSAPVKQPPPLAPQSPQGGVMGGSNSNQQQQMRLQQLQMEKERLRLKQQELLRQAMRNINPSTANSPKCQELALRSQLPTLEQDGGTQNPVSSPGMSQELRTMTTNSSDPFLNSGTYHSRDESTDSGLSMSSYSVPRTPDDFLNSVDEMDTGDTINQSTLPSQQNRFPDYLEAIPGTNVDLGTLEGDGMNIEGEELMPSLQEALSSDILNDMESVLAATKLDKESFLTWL
Sequence of YAP1-TEAD4 (Q15561 whole entry, the tested form may be a part): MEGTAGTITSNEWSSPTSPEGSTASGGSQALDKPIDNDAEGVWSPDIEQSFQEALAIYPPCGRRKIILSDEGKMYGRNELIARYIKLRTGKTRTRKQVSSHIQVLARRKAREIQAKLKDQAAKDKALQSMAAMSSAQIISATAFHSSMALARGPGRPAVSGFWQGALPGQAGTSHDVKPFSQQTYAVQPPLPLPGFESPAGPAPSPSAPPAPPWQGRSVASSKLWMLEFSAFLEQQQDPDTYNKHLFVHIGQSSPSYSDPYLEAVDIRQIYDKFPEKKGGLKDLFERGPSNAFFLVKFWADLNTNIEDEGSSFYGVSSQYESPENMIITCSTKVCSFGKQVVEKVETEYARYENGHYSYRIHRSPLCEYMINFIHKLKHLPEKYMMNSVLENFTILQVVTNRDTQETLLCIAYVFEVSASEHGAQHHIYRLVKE

Compound | inhibition [1] | Imax [2] [%] | inhibition [3] | IC50 [4] [µM] | percent protein-compound adduct formation [5] [%] | inhibition [6] | percent second protein-compound adduct [7] [%] | percent protein-compound adduct formation [8] [%]
Cc1ccc(C2CC(c3cccs3)=NN2C(=O)CCl)cc1 (stereo not drawn) | inactive | 41 | inactive | 3.8 | 27 | inactive |  | 
COc1ccc(C(C(=O)NC2CCCCCC2)N(Cc2ccccc2)C(=O)CCl)cc1 (stereo not drawn) | inactive | 49 | inactive | 7.4 | 31 | inactive |  | 
O=C(CCl)N1CCN(S(=O)(=O)/C=C/c2ccccc2)CC1 | inactive | 49 | inactive | 4.9 | 73 |  |  | 
Cc1ccc(S(=O)(=O)N2CCN(C(=O)CCl)C2)cc1 | inactive | 49 | inactive | 1.9 | 75 |  | 25 | 
O=C(NCCc1ccccc1)C(c1cccs1)N(C(=O)CCl)c1ccc(Cl)cc1 (stereo not drawn) | inactive | 40 | inactive | 4 | 15 | inactive |  | 
O=C(CCl)N1N=C2/C(=C/c3ccco3)CCCC2C1c1ccco1 (stereo not drawn) | inactive | 67 | inactive | 7.8 | 32 | inactive | 10 | 
O=C(CCl)N1N=C(c2ccc(Cl)cc2)CC1c1ccco1 (stereo not drawn) | inactive | 62 | inactive | 6 | 64 | inactive | 18 | 
Cc1ccc(S(=O)(=O)N2CCN(C(=O)CCl)C2c2ccccc2)cc1 (stereo not drawn) | inactive | 50 | inactive | < 1 | 52 |  | 23 | 
COc1ccc(N(C(=O)CCl)C(C(=O)NCCc2ccccc2)c2cccs2)cc1Cl (stereo not drawn) | inactive | 39 | inactive | 1.1 | 51 | inactive | 12 | 15
O=C(CCl)N1N=C(c2ccccc2)CC1c1ccccc1 (stereo not drawn) | inactive | 52 | inactive | 5.9 | 38 | inactive | 21 | 
O=C(CCl)N1N=C(c2cccs2)CC1c1cccs1 (stereo not drawn) | inactive | 46 | inactive | 4.7 | 45 | inactive | 9 | 
Cc1ccc2c(c1)c1c3n2CCN(C(=O)CCl)C3CCC1 (stereo not drawn) | inactive | 50 | inactive | 2 | 29 |  | 30 | 30
Cc1ccc(S(=O)(=O)N2CCN(C(=O)CCl)CC2)cc1C | inactive | 48 | inactive | 22.8 | 38 |  |  | 
COc1ccc(CN(C(=O)CCl)C(C(=O)NC2CCCCC2)c2cccs2)cc1 (stereo not drawn) | inactive | 67 | inactive | 13 | 12 | inactive | 20 | 30
COc1ccc(C(C(=O)NC2CCCCCC2)N(Cc2ccc(C)cc2)C(=O)CCl)cc1 (stereo not drawn) | inactive | 36 | inactive | 4.4 | 25 | inactive |  | 
COc1ccc(C2=NN(C(=O)CCl)C(c3nc4ccccc4[nH]3)C2)cc1 (stereo not drawn) | inactive | 45 | inactive | 5.8 | 38 | inactive | 30 | 
COc1ccc(CN(C(=O)CCl)C(C(=O)NC2CCCCCC2)c2ccc(OC)cc2)cc1 (stereo not drawn) | inactive | 45 | inactive | 5.5 | 37 | inactive |  | 
O=C(CCl)N1CCN(S(=O)(=O)c2ccc(Cl)cc2[N+](=O)[O-])CC1 | inactive |  | inactive |  | 54 |  | 31 | 
COc1ccc(C2=NN(C(=O)CCl)C(c3cccc(OC)c3OC)C2)cc1 (stereo not drawn) | inactive | 39 | inactive | 1.1 | 42 | inactive |  | 
COc1ccc(C(C(=O)NCCc2ccccc2)N(Cc2cccs2)C(=O)CCl)cc1 (stereo not drawn) | inactive | 42 | inactive | 10.5 | 47 | inactive |  | 
COc1ccc(C(C(=O)NC2CCCCCC2)N(Cc2cccs2)C(=O)CCl)cc1 (stereo not drawn) | inactive | 41 | inactive | 4.8 | 32 | inactive |  | 
O=C(CCl)N1N=C(c2ccc(Br)cc2)CC1c1ccc(F)cc1 (stereo not drawn) | inactive | 41 | inactive | 1.5 | 27 | inactive |  | 
